Measured values: the array DNA melting data of Ke et al. (doi:10.1101/2024.01.08.574731)

Experiments:
[1] = folding enthalpy; higher = less favourable; fluorescence melt of hairpins on a sequencing array, two-state fit; settings: sodium 0.088 M
Method in brief: (§1)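 In 50 mM Na-HEPES pH 8.0 containing 25 mM NaCl, hairpins from the library on a sequenced MiSeq flow cell were imaged for Cy3 fluorescence at 2.5 °C steps up to 60 °C, with Cy3 and quencher oligos annealed. After normalisation to pre-quench Cy3 and to control constructs, two-state fits with bootstrapping gave melting temperature and folding enthalpy. Four replicates were combined by inverse-variance weighting, and fitted temperatures were shifted up by 9.35 °C to match UV melts.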

[2] = melting temperature; fluorescence melt of hairpins on a sequencing array, two-state fit, raised by 9.35 °C to match UV melts; settings: sodium 0.088 M
Method in brief: as §1

| Sequence | folding enthalpy [1] [kcal/mol] | Tm [2] [°C] |
| --- | --- | --- |
| GTCCACGAAAGTGACGAC ((((((....)))..))) | -20.4 | 43.9 |
| GTCCACGAAAGTGCTGAC ((((((....)))..))) | -14.7 | 33.9 |
| GTCCACGAAAGTGGTGAC ((((((....)))..))) | -9.78 | 38.2 |
| GTCCACGAAAGTGTGGAC ((((((....)))..))) | -27.1 | 55.8 |
| GTCCACGGAAACGCAGAC (((..((....))..))) | -21.3 | 29.1 |
| GTCCACGGAAACGCGGAC ((((.((....)).)))) | -45.8 | 53.8 |
| GTCCACGGAAACGTGGGC (.(((((....))))).) | -28.2 | 62.1 |
| GTCCAGGGAAACTTGGAC (((((.(....).))))) | -22.3 | 48.2 |
| GTCCATCGAAAGATCGAC (((.(((....))).))) | -31 | 35.5 |
| GTCCATGAAAATGGAC ((((((....)))))) | -31.7 | 62.4 |
| GTCCATGGAAACGTGGAC (((((.(....).))))) | -48.1 | 52.9 |
| GTCCCACGAAAGTGAGAC (((.(((....))).))) | -30.2 | 49.4 |
| GTCCCAGGAAACTGAGAC (((.(((....))).))) | -28 | 39 |
| GTCCCATCGAAAGATGAC (((..(((....)))))) | -12 | 25.9 |
| GTCCCCACGAAAGTGGAC (((..(((....)))))) | -6.73 | 29.3 |
| GTCCCCGAAAGGGAGGAC ((((((....)))..))) | -17.4 | 49.7 |
| GTCCCCGAAAGGGGCGAC ((((((....)))..))) | -14 | 65.8 |
| GTCCCCGAAAGGGTAGAC ((((((....)))..))) | -16.1 | 40.6 |
| GTCCCCTCGAAAGAGGAC (((..(((....)))))) | -8.53 | 33.6 |
| GTCCCGCGAAAGCGGAC (((.(((....)))))) | -9.81 | 56.3 |
| GTCCCGGGAAACTGGGAC (((((.(....).))))) | -37.2 | 60 |
| GTCCCGGGAAACTGGGGC (.(((.(....).))).) | -41.1 | 48.6 |
| GTCCCTCGAAAGAGAGAC (((.(((....))).))) | -23.3 | 46.2 |

| Sequence | folding enthalpy [1] [kcal/mol] | Tm [2] [°C] |
| --- | --- | --- |
| GTCCCTCGAAAGAGCGAC (((.(((....))).))) | -26.8 | 40.1 |
| GTCCGAACGAAAGTTGAC (((..(((....)))))) | -15.3 | 29.1 |
| GTCCGACGAAAGTCCGAC (((.(((....))).))) | -27.5 | 44 |
| GTCCGACGAAAGTCGAC (((.(((....)))))) | -13.2 | 44.7 |
| GTCCGACGAAAGTCTGAC (((.(((....))).))) | -27.1 | 49.1 |
| GTCCGCCGAAAGGCAGAC (((.(((....))).))) | -21.7 | 54.2 |
| GTCCGCGAAAGCGGAGAC ((((((....)))..))) | -7 | 56.8 |
| GTCCGCGAAAGCGGTGAC ((((((....)))..))) | -8.67 | 41 |
| GTCCGCGAAAGCGTAGAC ((((((....)))..))) | -16.7 | 43 |
| GTCCGCGAAAGCGTGGAC ((((((....)))..))) | -16.9 | 54.8 |
| GTCCGCGGAAACGTGGAC ((((.((....)).)))) | -43.5 | 62 |
| GTCCGTCCGAAAGGAGAC (((..(((....)))))) | -11.8 | 29.1 |
| GTCCGTGCGAAAGCAGAC (((..(((....)))))) | -13.8 | 32.4 |
| GTCCGTGGAAACATGGAC ((((.((....)).)))) | -36.9 | 53.6 |
| GTCCGTGGAAACATGGGC (.((.((....)).)).) | -24.9 | 44.9 |
| GTCCGTGGAAACGCGGAC (((((.(....).))))) | -39.8 | 62.2 |
| GTCCTAACGAAAGTTGAC (((..(((....)))))) | -10.9 | 26.6 |
| GTCCTACCGAAAGGTGAC (((..(((....)))))) | -11.1 | 32.5 |
| GTCCTAGGAAACTAGGAC (((((((....))))))) | -51 | 57.2 |
| GTCCTCCGAAAGGACGAC (((.(((....))).))) | -26.1 | 49.7 |
| GTCCTCGAAAGAGACGAC ((((((....)))..))) | -20 | 42 |
| GTCCTCGAAAGAGATGAC ((((((....)))..))) | -16.2 | 33.4 |
| GTCCTCGAAAGAGCGAC ((((((....))).))) | -21.4 | 45.4 |

| Sequence | folding enthalpy [1] [kcal/mol] | Tm [2] [°C] |
| --- | --- | --- |
| GTCCTCGAAAGAGTAGAC ((((((....)))..))) | -19.8 | 35.9 |
| GTCCTCTCGAAAGAGGAC (((..(((....)))))) | -36.2 | 58.5 |
| GTCCTGCCGAAAGGCGAC (((..(((....)))))) | -9.38 | 33.2 |
| GTCCTGGAAACAGGAC ((((((....)))))) | -38.6 | 63 |
| GTCCTGGGAAACCAAGAC (((.(((....))).))) | -22.4 | 34.5 |
| GTCCTGGGAAACTGGGAC ((((..(....)..)))) | -26.5 | 44.8 |
| GTCCTTGGAAACAAGGAC (((((((....))))))) | -38.8 | 59.8 |
| GTCCTTGGAAACAAGGGC (.(((((....))))).) | -36.7 | 52.3 |
| GTCCTTGGAAACAGGGAC ((((.((....)).)))) | -33 | 46.4 |
| GTCCTTGGAAACGAGGAC (((((.(....).))))) | -40.8 | 50.7 |
| GTCGAACGAAAGTTGAC (((.(((....)))))) | -23.4 | 46.3 |
| GTCGAACGAAAGTTTGAC (((.(((....))).))) | -42.2 | 54.5 |
| GTCGAAGAAATTCGAC ((((((....)))))) | -35.6 | 56.2 |
| GTCGAAGCGAAAGCTGAC (((..(((....)))))) | -14.8 | 46.5 |
| GTCGAAGGAAACTTTGGC (.(.(((....))).).) | -22.4 | 29.9 |
| GTCGACACGAAAGTGGAC (((..(((....)))))) | -13.9 | 41.2 |
| GTCGACGAAAGTCGGAC ((((((....))).))) | -14.3 | 58.1 |
| GTCGACGCGAAAGCGGAC (((..(((....)))))) | -12.8 | 45.4 |
| GTCGACGGAAACGTCAAC ((.((((....)))).)) | -15.6 | 43.5 |
| GTCGACGGAAACGTCGGC (.(((((....))))).) | -22.3 | 64.8 |
| GTCGACGGAAACGTTGAC (((.(((....))).))) | -45.5 | 56.3 |
| GTCGACTCGAAAGAGGAC (((..(((....)))))) | -16.9 | 35.6 |
| GTCGATGGAAACATTGAC (((.(((....))).))) | -36.2 | 48.3 |

| Sequence | folding enthalpy [1] [kcal/mol] | Tm [2] [°C] |
| --- | --- | --- |
| GTCGATTCGAAAGAAGAC (((..(((....)))))) | -13 | 29.7 |
| GTCGCACCGAAAGGTGAC (((..(((....)))))) | -8.3 | 35 |
| GTCGCACGAAAGTGAGAC (((.(((....))).))) | -30.6 | 59.5 |
| GTCGCAGGAAACTACGAC ((((.((....)).)))) | -32.1 | 46.3 |
| GTCGCAGGAAACTGCAAC ((.((((....)))).)) | -16.7 | 41.1 |
| GTCGCCACGAAAGTGGAC (((..(((....)))))) | -9.49 | 35.7 |
| GTCGCCCCGAAAGGGGAC (((..(((....)))))) | -9.73 | 40.1 |
| GTCGCCGAAAGGCAAGAC ((((((....)))..))) | -15.4 | 49.8 |
| GTCGCCGAAAGGCAGAC ((((((....))).))) | -17.7 | 61.7 |
| GTCGCCGAAAGGCCTGAC ((((((....)))..))) | -12.4 | 31.8 |
| GTCGCCGAAAGGCGTGAC ((((((....)))..))) | -8.03 | 36.3 |
| GTCGCCGAAAGGCTTGAC ((((((....)))..))) | -12.1 | 39.7 |
| GTCGCCGGAAACGGCAAC ((.((((....)))).)) | -11.2 | 47.1 |
| GTCGCTCGAAAGAGGGAC (((.(((....))).))) | -44.3 | 63.2 |
| GTCGCTGGAAACAGCAAC ((.((((....)))).)) | -15 | 41.7 |
| GTCGCTGGAAACGGTGAC (((.(.(....).).))) | -28.6 | 44.2 |
| GTCGGAACGAAAGTTGAC (((..(((....)))))) | -10.8 | 32.7 |
| GTCGGAGCGAAAGCTGAC (((..(((....)))))) | -22.1 | 44.3 |
| GTCGGAGGAAACTTCGAC ((((.((....)).)))) | -47.7 | 51 |
| GTCGGCGAAAGCCAAGAC ((((((....)))..))) | -15.2 | 49.9 |
| GTCGGCGAAAGCCAGGAC ((((((....)))..))) | -13.7 | 49.9 |
| GTCGGCGAAAGCCCAGAC ((((((....)))..))) | -13.5 | 42.7 |
